Values after ≈ are worked out from the molar mass of the structure shown.

Experiment [1] can be described thus: Inhibition of bocillin FL binding to Pseudomonas aeruginosa PAO1 penicillin-binding protein 4. The method, boiled down: (§1)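 P. aeruginosa PAO1 PBPs were isolated and competed with 10 drug concentrations from 0.06 μg/ml to 32 μg/ml before Bocillin FL labeling. Bands were detected by fluorescence imaging. IC50 was taken as 50% inhibition of Bocillin FL binding versus the no-drug sample.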

Experiment [2] can be described thus: Inhibition of bocillin FL binding to Escherichia coli MC4100 penicillin-binding protein 5. In short, it runs like this:
(§2)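 Isolated E. coli MC4100 PBPs were competed with 10 drug concentrations from 0.016 μg/ml to 8 μg/ml, then labeled with Bocillin FL. Fluorescent PBP bands were imaged. IC50 is the concentration giving 50% inhibition of Bocillin FL binding to each PBP relative to a no-drug control.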

A short description of experiment [3]: Inhibition of bocillin FL binding to Escherichia coli MC4100 penicillin-binding protein 6. In short, it runs like this: as §2
A short description of experiment [4]: Inhibition of bocillin FL binding to Pseudomonas aeruginosa PAO1 penicillin-binding protein 5/6. The method, boiled down: (§3)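 Isolated P. aeruginosa PAO1 PBPs; drug added at 10 concentrations, 0.06 μg/ml to 32 μg/ml, before Bocillin FL labeling. Labeled PBPs imaged. IC50 is the drug level cutting Bocillin FL binding by 50% versus a no-drug sample.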
The target in experiment [5] is T1, Cell shape peptidoglycan synthetase penicillin-binding protein 2 (Escherichia coli, UniProt Q2TL65).
T1 sequence (Q2TL65 whole entry): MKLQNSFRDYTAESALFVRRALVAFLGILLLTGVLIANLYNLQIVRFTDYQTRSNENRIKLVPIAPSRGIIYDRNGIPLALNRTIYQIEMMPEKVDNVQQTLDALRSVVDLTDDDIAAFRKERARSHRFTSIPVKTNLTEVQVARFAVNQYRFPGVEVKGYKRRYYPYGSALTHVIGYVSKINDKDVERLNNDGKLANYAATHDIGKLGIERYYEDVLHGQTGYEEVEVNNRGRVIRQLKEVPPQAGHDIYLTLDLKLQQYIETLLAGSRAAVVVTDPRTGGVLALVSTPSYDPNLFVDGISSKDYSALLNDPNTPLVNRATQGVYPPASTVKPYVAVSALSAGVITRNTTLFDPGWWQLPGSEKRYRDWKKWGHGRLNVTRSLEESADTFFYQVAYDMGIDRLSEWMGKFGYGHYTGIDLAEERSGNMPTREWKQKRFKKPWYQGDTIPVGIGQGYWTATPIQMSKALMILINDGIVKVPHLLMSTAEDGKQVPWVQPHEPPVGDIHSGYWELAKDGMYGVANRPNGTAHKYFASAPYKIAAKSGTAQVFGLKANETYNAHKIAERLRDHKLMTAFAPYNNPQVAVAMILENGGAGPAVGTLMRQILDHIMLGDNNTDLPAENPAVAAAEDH
As to the kind of experiment: Inhibition of bocillin FL binding to Escherichia coli MC4100 penicillin-binding protein 2. In short, it runs like this:
(§4)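 Isolated E. coli MC4100 PBPs; competition with drug at 10 concentrations, 0.016 μg/ml to 8 μg/ml, then Bocillin FL labeling. Gel bands visualized by imaging. IC50 is the concentration giving 50% inhibition of Bocillin FL binding relative to a no-drug control.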

A short description of experiment [6]: Inhibition of bocillin FL binding to Escherichia coli MC4100 penicillin-binding protein 4. The method, boiled down:
as §2

The nature of experiment [7]: Inhibition of bocillin FL binding to Pseudomonas aeruginosa PAO1 penicillin-binding protein 1a. In short, it runs like this: as §1
Experiment [8] in a line: Inhibition of bocillin FL binding to Escherichia coli MC4100 penicillin-binding protein 1a. In short, it runs like this:
as §4

The target in experiment [9] is T2, Penicillin-binding protein 2 (Pseudomonas aeruginosa, UniProt Q9X6V3).
T2 sequence (Q9X6V3 whole entry): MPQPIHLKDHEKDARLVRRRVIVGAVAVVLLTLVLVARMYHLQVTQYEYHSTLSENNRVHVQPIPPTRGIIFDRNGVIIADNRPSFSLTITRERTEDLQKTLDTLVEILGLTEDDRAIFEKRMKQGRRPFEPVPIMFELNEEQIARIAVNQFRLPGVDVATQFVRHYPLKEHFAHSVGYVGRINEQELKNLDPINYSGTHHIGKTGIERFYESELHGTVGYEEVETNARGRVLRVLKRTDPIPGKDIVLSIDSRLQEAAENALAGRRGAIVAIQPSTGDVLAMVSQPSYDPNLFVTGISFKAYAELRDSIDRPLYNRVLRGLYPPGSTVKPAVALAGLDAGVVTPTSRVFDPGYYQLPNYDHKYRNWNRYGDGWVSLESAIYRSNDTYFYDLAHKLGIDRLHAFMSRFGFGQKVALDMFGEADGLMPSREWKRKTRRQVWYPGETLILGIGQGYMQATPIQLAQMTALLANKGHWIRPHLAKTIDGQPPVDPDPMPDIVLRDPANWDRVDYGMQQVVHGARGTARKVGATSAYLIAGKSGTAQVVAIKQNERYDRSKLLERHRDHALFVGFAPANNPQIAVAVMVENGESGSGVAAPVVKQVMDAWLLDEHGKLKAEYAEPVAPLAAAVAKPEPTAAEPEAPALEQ
Nature of the experiment: Inhibition of bocillin FL binding to Pseudomonas aeruginosa PAO1 penicillin-binding protein 2. The method, boiled down:
as §3

For experiment [10], the target named is Penicillin-binding protein 3 (Pseudomonas aeruginosa, UniProt Q51504). As to the kind of experiment: Inhibition of bocillin FL binding to Pseudomonas aeruginosa PAO1 penicillin-binding protein 3. In short, it runs like this:
as §3

Experiment [11] is described as follows: Inhibition of bocillin FL binding to Escherichia coli MC4100 penicillin-binding protein 3. In short, it runs like this: as §2
A short description of experiment [12]: Inhibition of bocillin FL binding to Escherichia coli MC4100 penicillin-binding protein 1b. The method, boiled down: as §2
For experiment [13], the target named is T3, Penicillin-binding protein 1B (Pseudomonas aeruginosa, UniProt Q9X6W0).
T3 sequence (Q9X6W0 whole entry): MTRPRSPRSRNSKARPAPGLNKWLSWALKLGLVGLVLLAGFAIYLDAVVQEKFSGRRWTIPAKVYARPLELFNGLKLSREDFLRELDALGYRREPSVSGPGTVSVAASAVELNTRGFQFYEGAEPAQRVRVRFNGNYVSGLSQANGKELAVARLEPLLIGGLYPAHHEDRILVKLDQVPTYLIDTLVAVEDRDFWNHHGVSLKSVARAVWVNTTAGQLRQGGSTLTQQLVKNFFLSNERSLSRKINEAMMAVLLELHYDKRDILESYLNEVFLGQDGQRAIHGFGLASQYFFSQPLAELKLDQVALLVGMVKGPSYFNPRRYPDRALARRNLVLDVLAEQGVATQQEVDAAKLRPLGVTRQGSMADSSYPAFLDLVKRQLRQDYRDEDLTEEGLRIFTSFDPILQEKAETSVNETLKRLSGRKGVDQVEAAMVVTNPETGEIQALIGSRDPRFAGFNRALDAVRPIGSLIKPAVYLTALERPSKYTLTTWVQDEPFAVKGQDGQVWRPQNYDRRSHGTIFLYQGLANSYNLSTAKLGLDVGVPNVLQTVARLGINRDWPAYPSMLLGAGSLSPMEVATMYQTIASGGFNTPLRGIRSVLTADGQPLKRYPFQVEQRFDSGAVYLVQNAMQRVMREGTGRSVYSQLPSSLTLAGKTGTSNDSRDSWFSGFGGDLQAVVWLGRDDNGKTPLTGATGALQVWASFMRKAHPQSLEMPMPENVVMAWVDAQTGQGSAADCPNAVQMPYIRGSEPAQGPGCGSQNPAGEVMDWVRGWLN
As to the kind of experiment: Inhibition of bocillin FL binding to Pseudomonas aeruginosa PAO1 penicillin-binding protein 1b. In short, it runs like this:
as §3

Penicillin-binding protein 3, sequence (Q51504 whole entry): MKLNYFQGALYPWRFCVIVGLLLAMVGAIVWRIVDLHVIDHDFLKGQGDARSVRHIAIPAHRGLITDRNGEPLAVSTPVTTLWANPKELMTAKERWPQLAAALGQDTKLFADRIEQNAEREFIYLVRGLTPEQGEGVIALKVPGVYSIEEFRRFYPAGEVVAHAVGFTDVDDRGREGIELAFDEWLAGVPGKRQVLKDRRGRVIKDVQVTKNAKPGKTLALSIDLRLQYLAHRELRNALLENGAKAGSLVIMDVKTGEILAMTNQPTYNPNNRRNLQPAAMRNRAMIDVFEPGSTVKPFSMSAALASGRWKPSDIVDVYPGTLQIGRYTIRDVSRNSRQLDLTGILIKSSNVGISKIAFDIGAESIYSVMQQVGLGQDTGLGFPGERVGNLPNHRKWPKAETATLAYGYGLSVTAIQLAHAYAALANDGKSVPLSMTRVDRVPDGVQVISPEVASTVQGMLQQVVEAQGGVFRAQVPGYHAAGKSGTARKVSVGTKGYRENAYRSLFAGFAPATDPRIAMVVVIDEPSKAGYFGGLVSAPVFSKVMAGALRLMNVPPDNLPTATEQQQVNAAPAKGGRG

One may read the IC50 as the midpoint of a concentration-inhibition curve. As to `C[C@H]1[C@H](NC(=O)/C(=N\OC(C)(C)C(=O)O)c2csc(N)n2)C(=O)N1S(=O)(=O)O` (stereo in doubt) [AZTREONAM], the IC50 is 16 µg/mL (≈ 36.7 µM) in [1]; greater than 8 µg/mL in experiment [2]; greater than 8 µg/mL in experiment [3]; greater than 16 µg/mL in experiment [4]; greater than 18400 nM in experiment [5]; greater than 8 µg/mL in experiment [6]. The IC50 in experiment [7] is 2 µg/mL (≈ 4.59 µM); in experiment [8], greater than 8 µg/mL; in experiment [9] it was 36700 nM; in [10] it was 68.9 nM; in [11], 0.03 µg/mL (≈ 0.0689 µM); in experiment [12], greater than 8 µg/mL.

For the compound `CO/N=C(\C(=O)N[C@@H]1C(=O)N2C(C(=O)[O-])=C(C[N+]3(C)CCCC3)CS[C@H]12)c1csc(N)n1`, the half-maximal inhibitory concentration (IC50) was 0.3 µg/mL (≈ 0.624 µM) in [1]; greater than 4 µg/mL in experiment [2]; greater than 4 µg/mL in experiment [3]; greater than 32 µg/mL in experiment [4]; 1250 nM in [5]; greater than 4 µg/mL in [6]. The IC50 was 0.1 µg/mL (≈ 0.208 µM) in experiment [7]; 2 µg/mL (≈ 4.16 µM) in experiment [8]; 16600 nM in experiment [9]; 208 nM in experiment [10]; 0.1 µg/mL (≈ 0.208 µM) in experiment [11]; 3.7 µg/mL (≈ 7.7 µM) in experiment [12].

Regarding `C[C@@H](O)[C@H]1C(=O)N2C(C(=O)O)=C(SCCNC=N)C[C@H]12` [IMIPENEM ANHYDROUS], the IC50 in experiment [1] was 0.01 µg/mL (≈ 0.0334 µM); in experiment [2], 0.5 µg/mL (≈ 1.67 µM); in experiment [3], 0.1 µg/mL (≈ 0.334 µM); in experiment [13] it was 1670 nM; in experiment [4] it was 2 µg/mL (≈ 6.68 µM); in experiment [5] it was 33.4 nM. The IC50 in experiment [6] was 0.01 µg/mL (≈ 0.0334 µM); in experiment [7] it was 0.5 µg/mL (≈ 1.67 µM); in [8] it was 0.5 µg/mL (≈ 1.67 µM); in experiment [9] it was 334 nM; in [10], 334 nM; in [11], 8 µg/mL (≈ 26.7 µM). Also, the IC50 in experiment [12] was determined as 0.5 µg/mL (≈ 1.67 µM).

Values taken from ChEMBL document CHEMBL1157359, “Binding of ceftobiprole and comparators to the penicillin-binding proteins of Escherichia coli, Pseudomonas aeruginosa, Staphylococcus aureus, and Streptococcus pneumoniae” (Antimicrob Agents Chemother, 2007).
